High-throughput results deposited in PubChem BioAssay by The Scripps Research Institute Molecular Screening Center.
A selection: hits, their analogues and other compounds. The true share with any hit is near 2.8%.
HTRA1 inh – HTRA1 serine protease inhibitors, primary screen, biochemical, fluorescence polarization, HTS; Q92743; 340,000 compounds, 0.5% hits; recombinant HTRA1, FP-rhodamine activity-based probe; inhibition, % at 5.96 µM; in the data active = inhibition above about 36%
Target sequence (Q92743 whole entry, looked up): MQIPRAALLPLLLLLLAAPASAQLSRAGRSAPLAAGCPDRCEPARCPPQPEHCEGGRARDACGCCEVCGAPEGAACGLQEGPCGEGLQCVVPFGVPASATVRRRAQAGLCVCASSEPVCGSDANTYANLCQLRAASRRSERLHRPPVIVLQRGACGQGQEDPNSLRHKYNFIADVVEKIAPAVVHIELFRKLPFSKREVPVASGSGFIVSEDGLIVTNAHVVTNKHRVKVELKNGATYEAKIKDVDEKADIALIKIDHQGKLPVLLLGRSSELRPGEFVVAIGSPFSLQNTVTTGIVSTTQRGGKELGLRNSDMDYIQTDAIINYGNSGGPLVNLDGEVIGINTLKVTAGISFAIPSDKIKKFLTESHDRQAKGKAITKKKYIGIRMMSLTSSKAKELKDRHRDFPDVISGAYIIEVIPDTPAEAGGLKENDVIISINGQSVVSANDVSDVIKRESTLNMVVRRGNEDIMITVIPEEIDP
PAFAH1B2 inh – PAFAH1B2 enzyme inhibitors, primary screen, biochemical, fluorescence polarization, human | AID 492953, 2010 | Platelet-activating factor acetylhydrolase IB subunit alpha2 (Homo sapiens), P68402 | recombinant PAFAH1B2, FP-rhodamine activity probe | 340,000 compounds, 1.2% hits | inhibition, % at 3.39 µM;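 active = inhibition above the mean of all tested compounds plus 3 SD, cut at about 24% in these data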
pPAFAH FP inh – pPAFAH enzyme inhibitors, primary screen, biochemical, fluorescence polarization, human; Platelet-activating factor acetylhydrolase (Homo sapiens), Q13093; recombinant pPAFAH, FP-rhodamine probe fluorescence polarization; inhibition, % at 3.39 µM; 330,000 compounds, 1.5% hits; AID 463082, 2010;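 active = inhibition above the mean inhibition across the screen plus 3 SD, cut at about 25% in these data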;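 note: inhibitors block binding of the rhodamine activity-based probe so polarization drops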
PAFAH2 inh – PAFAH2 enzyme inhibitors, primary screen, biochemical, fluorescence polarization, human. 340,000 compounds, 0.99% hits. inhibition, % at 3.39 µM. AID 492956, 2010. recombinant PAFAH2, FP-rhodamine activity probe. Platelet-activating factor acetylhydrolase 2, cytoplasmic (Homo sapiens), Q99487;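 active = inhibition above the mean over all tested compounds plus 3 SD, cut at about 30% in these data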;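 note: inhibitors block probe labeling of enzyme so polarization drops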
ABHD4 inh – ABHD4 inhibitors, primary screen, biochemical, fluorescence polarization, mouse; (Lyso)-N-acylphosphatidylethanolamine lipase (Mus musculus), Q8VD66; purified mABHD4, FP-Rh probe fluorescence polarization; inhibition, % at 8.92 µM; 370,000 compounds, 0.54% hits; AID 720543, 2013;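 active = inhibition exceeding the mean over every tested compound plus 3 SD, cut at about 30% in these data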
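Doses – 8.92 µM, single dose · Material – wild-type mouse ABHD4 protein · Replication – single well per compound (singlicate) · Measure – percent inhibition of probe binding, normalized to plate controls · Schedule – 45 min compound pre-incubation plus 60 min probe step, 25 °C · Detection – fluorescence polarization with parallel and perpendicular emission, 525/598 nm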
PAFAH1B3 FP inh – PAFAH1B3 enzyme inhibitors, primary screen, biochemical, fluorescence polarization, human; Platelet-activating factor acetylhydrolase IB subunit alpha1 (Homo sapiens), Q15102; recombinant PAFAH1B3, FP-rhodamine probe; inhibition, % at 3.39 µM; 340,000 compounds, 0.28% hits;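 active = inhibition above the screen-wide average of all tested compounds plus 3 SD, cut at about 25% in these data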
pPAFAH FP conf – pPAFAH (PLA2G7) enzyme inhibitors, confirmation, biochemical, fluorescence polarization, human; inhibition, % at 3.39 µM; 2,300 compounds, 72% hits; shares compounds with pPAFAH FP inh; recombinant pPAFAH, FP-Rh probe fluorescence polarization;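 active = mean inhibition of the triplicate above the hit cutoff set for the earlier primary screen, cut at about 25% in these data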
Hits are given with their value; . = inactive; / = not tested or not shown.

SMILES	HTRA1 inh	PAFAH1B2 inh	pPAFAH FP inh	PAFAH2 inh	ABHD4 inh	PAFAH1B3 FP inh	pPAFAH FP conf
COc1cccc(S(=O)(=O)Nc2ccc3c(c2)OCCO3)c1	.	.	/	.	.	.	/
CC1(NC(=O)c2ccc(C#Cc3cccc(F)c3)cn2)COC1	/	/	/	/	.	/	/
O=C(CSCc1n[nH]c(=O)[nH]1)NCCOc1cccc(Oc2ccccc2)c1	.	.	36	.	.	.	.
COc1ccc(Nc2nnc(SC(C(=O)Nc3ccc(OC)c(Cl)c3)c3ccccc3)s2)cc1 (configuration not stated)	.	.	35	.	.	.	.
CN1C(=O)C[C@@](C#N)(C(=O)Nc2nc3ccc(F)cc3s2)[C@H]1c1ccccc1	/	/	/	/	.	/	/
CCOC(=O)c1cc(-c2ccc(/C=C3/C(=O)NC(=O)C(C#N)=C3C)o2)ccc1Cl	.	.	46	.	.	.	48
O=C(O)CN1C(=O)/C(=C\c2cc(Br)ccc2OCc2ccccc2F)SC1=S	.	.	52	31	.	.	67
Cc1ccc(C2C(/C=C3/SC(=S)NC3=O)=C(c3cccs3)Oc3ccccc32)cc1 (configuration not stated)	.	.	39	.	.	.	47
O=C(N/N=C/c1cccc(F)c1)c1cc(-c2ccco2)nc2ccccc12	.	.	39	.	.	.	.
N#CCC(=O)Nc1ncn(Cc2ccccc2Cl)n1	.	.	35	.	.	.	.
CCN(CC(=O)Nc1c(F)cccc1F)C(=O)/C=C/c1ccc2ccccc2n1	.	.	40	.	.	.	25
C#CCNC(=O)C[C@H]1C[C@@]2(C(=O)OC)C(=C[C@H](C(C)C)O[C@@H]2C2CC2)N(Cc2ccc3c(c2)OCO3)C1=O	/	/	/	/	.	/	/
COc1ccc(N(Cc2cc3cccc(C)c3[nH]c2=O)S(=O)(=O)c2ccc(OC)cc2)cc1	.	.	66	.	.	.	.
O=C(Oc1ccc(-c2ccccc2)cc1)N1CCCCC1	.	.	44	.	.	.	81
CC(C)N(Cc1cn(Cc2ccccc2)nn1)S(=O)(=O)c1ccccc1Br	/	/	/	/	.	/	/
C[C@H]1COC(=O)[C@@H](Cc2ccc(F)cc2)C/C=C\C[C@H](CC(=O)N(CCO)Cc2ccccc2)C(=O)N1	.	.	.	.	.	.	/
Cc1ccc(NC(=O)N/C=C/c2ccccc2)cc1	.	.	39	.	.	.	.
CCOC(=O)c1c(C)n(-c2ccc(C)cc2)c2ccc(OCC(O)CNCC3CCCO3)cc12 (configuration not stated)	.	.	71	.	/	.	70
CS(=O)(=O)c1ccc(C(=O)OCC(=O)NCc2cccs2)cc1[N+](=O)[O-]	.	.	36	38	.	.	.
CCc1ccc(NS(=O)(=O)c2ccc3c(c2)oc(=O)n3C)cc1	.	.	58	.	.	.	47
O=C(NCCN1CCC(Cc2ccccc2)CC1)C1CCCN(S(=O)(=O)c2ccc(Br)s2)C1 (configuration not stated)	/	/	/	/	.	/	/
O=C(Oc1nsnc1N1CCOCC1)N1CCOCC1	.	.	85	31	.	.	89
CN(C)S(=O)(=O)c1cccc(C(=O)OCC(=O)Nc2sccc2C(N)=O)c1	.	.	.	.	.	.	/
Cc1ccc2c(CC(=O)NCC3COc4ccccc4O3)coc2c1 (configuration not stated)	.	.	37	.	.	.	.
CC1=Nc2nc(N3CCCCCC3)c(C#N)c3c4c(nc(c23)N1)N(c1ccc2ccccc2c1)C(=O)C4	.	.	59	.	/	.	.
SMILES	HTRA1 inh	PAFAH1B2 inh	pPAFAH FP inh	PAFAH2 inh	ABHD4 inh	PAFAH1B3 FP inh	pPAFAH FP conf
COc1ccc(S(=O)(=O)Nc2cccc(N(C)S(C)(=O)=O)c2)cc1C	.	.	.	.	.	.	/
O=C1SC(SCc2ccccc2)=N/C1=C\c1ccc(C(=O)O)cc1	.	.	.	.	.	.	/
COc1ccc(N2CCN(C(=O)c3ccc(CS(=O)Cc4ccc(Cl)cc4)o3)CC2)cc1 (configuration not stated)	.	.	36	.	.	.	28
C/C(=N\NC(=O)c1cccc(N/N=C(\C)c2ccco2)c1)c1ccco1	.	.	/	.	.	.	/
OC[C@H]1CC[C@@H]2O[C@H](CCc3ccc(-c4ccc(F)cc4)cc3)[C@H](n3cc(C4CC4)nn3)C[C@@H]2O1	/	/	/	/	.	/	/
COc1ccc(NS(=O)(=O)c2cccc(C(=O)NN=Cc3cc(Br)c(O)c(Br)c3)c2)cc1	.	.	61	.	.	.	69
O=C(Nc1ccccc1[N+](=O)[O-])NC1CCCCN(Cc2ccc(Cl)cc2)C1=O (configuration not stated)	/	/	/	/	.	/	/
Oc1cccc(/C=N/NC(=S)NCCN2CCOCC2)c1O	.	.	41	.	.	.	.
O=C(c1ccc(F)cc1)C1CCN(c2ncnc3sccc23)CC1	/	/	/	/	.	/	/
CC(C)(C)SCCNS(=O)(=O)c1ccccc1	.	.	.	.	.	.	/
COc1ccc(S[C@]2(C(=O)N(C)C)CC(=O)N(C(=O)Nc3ccc(C)c(Cl)c3)[C@@H]2c2ccc(OC)cc2)cc1	/	/	/	/	.	/	/
COc1ccc(-c2[nH]ncc2N=Nc2ccccc2)cc1	.	.	49	.	.	.	.
NCCCCNCCCN	.	.	62	.	.	.	.
O=C(N/N=C\c1ccccc1F)c1ccc(-c2ccccc2)cc1	.	.	/	.	.	.	/
CN1CCCN(C(=O)CN2C(=O)CC(C)(C)S(=O)(=O)c3ccccc32)CC1	/	/	/	/	.	/	/
O=C(O)c1cccc2cc(-c3ccccc3)oc(=O)c12	.	.	.	.	.	.	/
Cn1c(=O)n(CCCOc2ccc(Cl)cc2)c2ccccc21	.	.	.	.	.	.	/
N#CCC[C@H]1CC[C@]2(CCCN(C(=O)c3ccc4ccccc4n3)C2)O1	/	/	/	/	.	/	/
Cc1cc(/C=C2/SC(=S)N(c3cccc(C(F)(F)F)c3)C2=O)c(C)n1-c1cccnc1	.	.	44	.	/	.	42
Cc1ccc(S(=O)(=O)N2[C@@H](c3ccc(C(C)(C)C)cc3)C(C(=O)O)=CC[C@H]2c2ccc3c(c2)OCO3)cc1	.	92	58	.	.	.	.
Cc1cc(=O)[nH]c(SCC(=O)Nc2nc(-c3ccccc3)cs2)n1	.	.	.	.	.	.	/
COc1ccc(OC)c(Nc2nc(-c3sc(NC(=O)c4ccccc4)nc3C)cs2)c1	/	/	.	/	/	/	/
